The sample as a whole holds a higher share of hits than the screen did.
HUVEC prolif 384 – inhibitors of human endothelial cell proliferation; HUVEC proliferation, CellTiter-Glo luminescence, 72 h; stronger effect = lower value; viability, % at 10 µM (by protocol); hit rate 1.1% among 86,000;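 active = viability at or below 30%; inactive = viability above 30%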;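 also: 100% = median luminescence of DMSO-only cell control wells on each plate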
Fibroblast inh – blocks proliferation of human lung fibroblasts. viability, % at 10 µM. hit rate 1.1% among 85,000. AID 719. LL 47 human lung fibroblast viability, ATP luminescence; stronger effect = lower value;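 active = viability at or below 50% in the single dose screen; inactive = viability above 50%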;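 also: compound exposure lasted 72 h before the ATP readout; 100% = median luminescence of untreated cell-only wells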
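Assay system: human lung fibroblast line LL 47, low passage. Input: 1,150 fibroblasts seeded per well. Times: overnight cell rest, 72 h compound treatment at 37 °C. Evaluation: % viability of median cell-only signal. Technique: luminescent ATP detection, CellTiter-Glo. Control set: cell-only wells, no compound.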
H69AR growth 86K – growth inhibitors of human H69AR lung tumor cells; hit rate 6% among 85,000; H69AR lung tumor viability, ATP luminescence, 72 h; stronger effect = lower value; viability, % at 10 µM; AID 598;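 active = viability at or below 40%; inactive = viability above 40%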;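 also: multidrug resistant small cell line overexpressing MRP-1 efflux transporter; 100% = mean luminescence of untreated control wells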
PTEN del growth – growth suppressors of cells with PTEN tumor suppressor deletion; HCT116 PTEN-null viability, CellTiter-Glo, 60 h; stronger effect = lower value; viability, % at 10 µM; hit rate 1.2% among 140,000;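 active = viability at or below a set limit, 4 SD under the median of all tested compounds, cut at about 3.7% in these data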;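 also: PTEN knockout HCT116 line with beta catenin targeted HCT116 as companion control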
HCT116 bCat-KO – beta-catenin-lacking colon tumor cell growth suppression; HCT116 beta-catenin knockout viability, CellTiter-Glo, 60 h; stronger effect = lower value; viability, % at 10 µM; hit rate 1.5% among 140,000;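 active = viability at or under a set limit, the compound median less 4 SD, cut at about 6% in these data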;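 also: 0% = Hyamine 1622 control at 20 µM and 100% = untreated cell control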
Numbers without * were called inactive.

How did O=c1/c(=C/c2ccco2)sc2n1CN(c1cccc(Br)c1)CN=2 do in these assays?
HUVEC prolif 384: 39; Fibroblast inh: 99; H69AR growth 86K: 32*; PTEN del growth: 74; HCT116 bCat-KO: 80

Results for CN(C)S(=O)(=O)c1ccc2nc(NC(=O)c3cccs3)sc2c1 ?
HUVEC prolif 384: 79; Fibroblast inh: 110; H69AR growth 86K: 29*; PTEN del growth: 90; HCT116 bCat-KO: 88

What do the screens show for `Cc1ccc(-n2c(O)c(C=Nc3ccc4c(c3)OCO4)c3ccccc3c2=O)cc1C`?
PTEN del growth: 2.4*; HCT116 bCat-KO: 2.0*

Results for Cn1nc(C(F)(F)F)c(/C=N/OC(=O)c2ccccc2Cl)c1SCc1ccccc1Cl ?
PTEN del growth: 34; HCT116 bCat-KO: 35

Results for O=C(O)C1C2CCC(O2)C1C(=O)NCc1ccc(Cl)cc1 (centres undefined) ?
PTEN del growth: 91; HCT116 bCat-KO: 91

Results for Cc1ccc2c(c1)c1ncnc(N3CCOCC3)c1n2C ?
HUVEC prolif 384: 85; Fibroblast inh: 93; H69AR growth 86K: 46; PTEN del growth: 66; HCT116 bCat-KO: 62

How did CCCCOC(=O)Cn1c2ccc(OC)cc2c2nc3ccccc3nc21 do in these assays?
HUVEC prolif 384: 68; Fibroblast inh: 71; H69AR growth 86K: 28*; PTEN del growth: 3.1*; HCT116 bCat-KO: 4.8*

Results for COc1cc(/C=C(/C#N)c2ccc(F)cc2)ccc1Oc1ccc([N+](=O)[O-])cn1 ?
PTEN del growth: 53; HCT116 bCat-KO: 37

Results for CCOc1ccc(-c2noc(-c3ccncc3)n2)cc1OCC ?
HUVEC prolif 384: 110; Fibroblast inh: 103; H69AR growth 86K: 68; PTEN del growth: 97; HCT116 bCat-KO: 111

Results for CO/N=C\C(=N\Nc1ccc(OC)cc1)C(=O)c1ccccc1 ?
HUVEC prolif 384: 65; Fibroblast inh: 86; H69AR growth 86K: 28*; PTEN del growth: 69; HCT116 bCat-KO: 65

What do the screens show for `Cc1c(Cl)cccc1Nc1nc(N)nc(CN2CCc3ccccc3C2)n1`?
HUVEC prolif 384: 89; Fibroblast inh: 87; H69AR growth 86K: 15*; PTEN del growth: 53; HCT116 bCat-KO: 64

What do the screens show for `O=C(CCS(=O)(=O)c1ccccc1)Nc1nc(-c2cccs2)cs1`?
PTEN del growth: 32; HCT116 bCat-KO: 26

How did C/C(CC(C)(C)C1CCCCC1)=N\NC(N)=S do in these assays?
HUVEC prolif 384: 59; Fibroblast inh: 75; H69AR growth 86K: 24*; PTEN del growth: 13; HCT116 bCat-KO: 4.6*

Results for COc1ccccc1N1CCN(CC(=O)Nc2cc(F)ccc2C)CC1 ?
HUVEC prolif 384: 106; Fibroblast inh: 99; H69AR growth 86K: 75; PTEN del growth: 105; HCT116 bCat-KO: 95

How did Cc1ccc(C)c(NC(=O)/C(C#N)=C/c2ccc(Sc3nncn3C)c([N+](=O)[O-])c2)c1 do in these assays?
PTEN del growth: 75; HCT116 bCat-KO: 76

How did COc1cccc(NC(=O)Nc2nnc(-c3ccccc3SCc3ccccc3)s2)c1 do in these assays?
HUVEC prolif 384: 79; Fibroblast inh: 66; H69AR growth 86K: 17*; PTEN del growth: 30; HCT116 bCat-KO: 32

How did CCCCN(Cc1ccco1)C(=O)c1cc2c(=O)[nH]c3ccc(C)cc3c2s1 do in these assays?
HUVEC prolif 384: 4.4*; Fibroblast inh: 62; H69AR growth 86K: 28*; PTEN del growth: 41; HCT116 bCat-KO: 51

How did c1cncc(-c2nnc(-c3cccnc3)nn2)c1 do in these assays?
HUVEC prolif 384: 3.9*; Fibroblast inh: 59; H69AR growth 86K: 3.7*; PTEN del growth: 1.6*; HCT116 bCat-KO: 1.7*

How did CCOC(=O)COC(=O)c1ccc(Oc2cc(C)nc(SC)n2)cc1 do in these assays?
HUVEC prolif 384: 97; Fibroblast inh: 100; H69AR growth 86K: 95; PTEN del growth: 102; HCT116 bCat-KO: 85

How did Cc1ccc(O)c(N=NC2=C(O)CC(C)(C)CC2=O)c1 do in these assays?
PTEN del growth: 5; HCT116 bCat-KO: 4.4*

How did CNC(=O)N(O)C1N(c2ccccc2)C(=S)SC1(C)C (centres undefined) do in these assays?
PTEN del growth: 96; HCT116 bCat-KO: 96

How did Cn1c(-c2ccccc2)cc2c3no[n+]([O-])c3ccc21 do in these assays?
HUVEC prolif 384: 14*; Fibroblast inh: 26*; H69AR growth 86K: 19*; PTEN del growth: 4; HCT116 bCat-KO: 9

How did Cc1nc2cc(N3CCN(C)CC3)c(NC(=O)Cc3ccccc3)cc2c(=O)n1Cc1ccccc1 do in these assays?
HUVEC prolif 384: 80; Fibroblast inh: 94; PTEN del growth: 77; HCT116 bCat-KO: 83

How did CCc1cc2cc(C)ccc2nc1SCC(=O)Nc1cc(C)on1 do in these assays?
HUVEC prolif 384: 85; Fibroblast inh: 93; H69AR growth 86K: 63; PTEN del growth: 97; HCT116 bCat-KO: 85

What do the screens show for `CSCc1nnc(NC(=O)c2ccc(S(=O)(=O)N(CC(C)C)CC(C)C)cc2)o1`?
PTEN del growth: 11; HCT116 bCat-KO: 9

How did Cc1cc(C)c2cc(C(c3nnnn3C3CCCC3)N3CCOCC3)c(=O)[nH]c2c1 (centres undefined) do in these assays?
HUVEC prolif 384: 99; Fibroblast inh: 97; H69AR growth 86K: 36*; PTEN del growth: 85; HCT116 bCat-KO: 87

Results for COc1ccc(C(C[N+](=O)[O-])c2c(-c3ccccc3)cc3ccccn23)cc1OC (centres undefined) ?
HUVEC prolif 384: 81; Fibroblast inh: 66; H69AR growth 86K: 26*; PTEN del growth: 49; HCT116 bCat-KO: 41

What do the screens show for `CCOC(=O)Cc1c(C)nc2c(-c3ccccc3)c(-c3ccccc3)[nH]n2c1=O`?
HUVEC prolif 384: 75; Fibroblast inh: 92; H69AR growth 86K: 32*; PTEN del growth: 68; HCT116 bCat-KO: 72

What do the screens show for `Cc1cccc(NC(=O)CSc2nnc([C@@H]3CCCN3C(=O)OC(C)(C)C)o2)c1C`?
HUVEC prolif 384: 76; Fibroblast inh: 91; H69AR growth 86K: 1.4*; PTEN del growth: 99; HCT116 bCat-KO: 97

What do the screens show for `COc1ccc(C)cc1NC(=O)CN1CCN(C/C=C/c2ccccc2)CC1`?
PTEN del growth: 72; HCT116 bCat-KO: 73

How did N#Cc1c(NC(=S)NC(=O)C2CCCC2)sc2c1CCCCC2 do in these assays?
PTEN del growth: 85; HCT116 bCat-KO: 82

Results for CCCCOc1ccc(C(=O)Nc2ccc(N3CCN(C)CC3)cc2)cc1 ?
HUVEC prolif 384: 32; Fibroblast inh: 28*; H69AR growth 86K: 23*; PTEN del growth: 1.8*; HCT116 bCat-KO: 1.5*

How did COc1ccc(Cn2c(=O)[nH]c3cc(C(=O)Nc4ccc(N5CCN(C)CC5)cc4)ccc32)cc1 do in these assays?
PTEN del growth: 56; HCT116 bCat-KO: 63

Results for COc1cc([C@H]2c3[nH]c4ccccc4c3C[C@H]3C(=O)N4[C@@H](c5cc(OC)c(OC)c(OC)c5)c5[nH]c6ccccc6c5C[C@H]4C(=O)N23)cc(OC)c1OC ?
PTEN del growth: 1.8*; HCT116 bCat-KO: 3.0*

Results for CCOC(=O)N1CCN(CC(O)COc2ccc(C)cc2C(C)(C)C)CC1 (centres undefined) ?
PTEN del growth: 77; HCT116 bCat-KO: 79

What do the screens show for `CCn1c(=O)c(=O)[nH]c2cc(C(=O)NC3CCCc4ccccc43)ccc21` (centres undefined)?
HUVEC prolif 384: 66; Fibroblast inh: 69; H69AR growth 86K: 32*; PTEN del growth: 27; HCT116 bCat-KO: 29
